Reference: ChEMBL document CHEMBL4513216, “Probing the Open Global Health Chemical Diversity Library for Multistage-Active Starting Points for Next-Generation Antimalarials” (ACS Infect Dis, 2020)

Test: Toxicity liver stage against HepG2, at 10uM
Format: cell-based
Design: test concentration 10 uM, cell line HepG2-A16-CD81EGFP
Settings: human, HepG2-A16-CD81EGFP cells; read-out: INHIBITION
Outline: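 Uninfected HepG2-A16-CD81EGFP cells, 3 × 10^3 per well, 1536-well, plated on prespotted compound at 10 μM final, parasite-free screening media added to match infected plates; puromycin 10 μM positive, DMSO 0.5% negative; run in parallel with 48 h PbLuc assay at 37 °C, 5% CO2; viability by CellTiter-Glo luminescence, normalized to controls.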

SMILES | cytotoxicity at 10 µM [%]
CCOCCCNC(=O)NCc1c(C)nn(C)c1C | -5.28
O=C(Nc1cccc2c1CCCC2)c1cccnc1N1CCCNCC1 | 6.84
CC(=O)N1N=C(c2cccs2)OC1C(=O)NCc1ccc(C)o1 (configuration not stated) | -4.67
CCC(C)N1C(=O)c2ccc(C(=O)NCCc3c[nH]cn3)cc2C1=O (configuration not stated) | -8.64
OCc1cc2ccccc2nc1N1CCCCC1 | 14.1
CSc1ncccc1C(=O)NCCC(O)c1ccco1 (configuration not stated) | -2.93
O=C(NCCn1ccc(-c2ccncc2)n1)C1CC1 | -2.08
O=C(C1CCOC1)N1C[C@H]2CN(c3ccccc3)C(=O)[C@H]2C1 (some centres not stated) | -123
Cc1cnc(N2CCCC3(COCCN(c4ccc(C)nn4)C3)C2)nc1 (configuration not stated) | -126
CC(C)NC(=O)C1CN(C(=O)Cc2ccccc2)CC12CCOCC2 (configuration not stated) | 5.31
O=C(c1ccc(Cn2cc(Br)cn2)cc1)N1CCCC1 | -7.86
CN(C)CC(=O)N1CCCC1c1cncc(Oc2ccc(F)cc2)n1 (configuration not stated) | -10.9
O=C(c1c[nH]c(=O)[nH]c1=O)N1CCCC(c2cnccn2)C1 (configuration not stated) | -3.58
C[C@]1(O)CN(CCC(N)=O)CC[C@@H]1Oc1cccc(F)c1 | -0.224
Cc1cc(N2CCCC(c3nncn3C3CC3)C2)ncn1 (configuration not stated) | -6.48
Cc1nc(CNC(=O)Nc2cc(F)ccc2N2CCN(C)CC2)no1 | -8.8
COc1cccc(C(CO)NC(=O)Cc2cccc(C)c2)c1 (configuration not stated) | 4.53
CCOc1ccccc1N(C)Cc1nccn1C | -3.83
CN(Cc1ccc(C(=O)O)cc1)C(=O)c1sccc1OC(F)F | -6.59
COCC1CN(c2ccc(Cl)cc2C#N)CCO1 (configuration not stated) | 11.1
CCC(CCNCc1cnc(C2CCC2)s1)N1CCCC1=O (configuration not stated) | -3.13
CC(C)c1csc(C2CCCN(C(=O)c3ccc(=O)n(C)c3)C2)n1 (configuration not stated) | -48.2
Cc1cccc(C(=O)N2CCN(C)CC2)c1NC(=O)c1ccncc1 | -10.8

SMILES | cytotoxicity at 10 µM [%]
Cc1n[nH]c(NC(=O)c2ccc(COCC(F)(F)F)cc2)c1C | -0.81
Cc1ccc(C(NC(=O)C2CC2)c2cccc(S(C)(=O)=O)c2)cc1 (configuration not stated) | -9.8
CC(C)(C)c1nc(CC(=O)Nc2cnccc2O)cs1 | 9.09
C=C(C)CN1CCC(NC(=O)Nc2ccc(F)c(C(=O)NC)c2)CC1 | 5.58
CCc1noc(CS(=O)(=O)Cc2ccccc2Cl)n1 | -6.75
CCN(CC)C(=O)COc1nc(C(C)C)no1 | 3.6
O=C(CN1CCOC(c2ccc(Cl)s2)C1)NCc1ccco1 (configuration not stated) | -3.09
CN(C)c1ccc(NC(=O)C2CN(Cc3ccccc3)CCO2)cn1 (configuration not stated) | 4.46
CCCN(CCS(C)(=O)=O)C1CCc2ccccc2C1 (configuration not stated) | -5.08
O=C(Nc1nnc[nH]1)C(c1cccc(F)c1)N1CCOCC1 (configuration not stated) | -9.07
CN(Cc1cc(=O)c(O)co1)C1CCN(c2ccc(F)cc2)CC1 | -3.73
COc1cc(CNc2cc(-c3nncn3C)ccn2)cc(OC)c1OC | -3.78
NC(=O)CCSCc1ccc(Br)c(F)c1 | -4.81
CN(Cc1nnc2n1CCC2)S(=O)(=O)c1ccc(Br)cc1Cl | -6.08
CCC(=O)NC1CCCN(C(=O)Nc2cc(-c3ccccc3)on2)C1 (configuration not stated) | 6.64
CCC1CN(CC(=O)NCCC#N)CCO1 (configuration not stated) | 2.28
N#Cc1ccnc(SCC2CN=C(N3CCOCC3)S2)c1 (configuration not stated) | -22.9
CC(C)c1nnc(NC(=O)CCc2cc(F)ccc2F)[nH]1 | -16.9
CSc1[nH]c(=O)c(C(=O)N2CCCC2c2cccs2)cc1C#N (configuration not stated) | -3.49
CCNc1nc(C(=O)N(C)Cc2nc(CC)no2)cs1 | -6.56
Cc1cccc(C(C)CNC(=O)N2CCC3(C2)OCCO3)c1 (configuration not stated) | 16.1
Cc1ccc(F)c(N2CCCC(Nc3nccn4cnnc34)C2=O)c1 (configuration not stated) | -0.115
O=C(O)c1ccc(S(=O)(=O)Nc2ccccc2CC(F)(F)F)c(F)c1 | 6.02

SMILES | cytotoxicity at 10 µM [%]
Cc1nnc(NCC2(c3ccc(Cl)cc3Cl)CCOCC2)c(C#N)c1C | 1.98
COCC1c2nnn(C)c2CCN1C(=O)COc1ccccc1OC (configuration not stated) | -105
O=C1CCCN1Cc1nnc2n1CCCN(C(=O)c1ccc[nH]1)C2 | -107
Cc1noc(C)c1CN1CC[C@H](OCC2CC2)[C@@H](Cc2ccccc2)C1 | -65.8
CCO[C@@H]1CCN(C(=O)c2cnc(C)cn2)[C@@H]1Cc1cnn(C)c1 | -72.7
Cc1cc(CN2CC[C@H]3C(=O)N(c4cccnc4)CCO[C@H]3C2)no1 | -66.8
O=C(c1ccoc1)N1CC[C@@H]2O[C@@H](COCc3ccccn3)CC[C@@H]21 | -71.1
c1cnc(N2CCCC3(CCN(Cc4ccsc4)C3)C2)nc1 (configuration not stated) | -83.2
CNCC[C@H]1CC(C)(C)Oc2ccc(C)cc21 | 0.526
CCCSc1ncc(-c2nccn2CCC(N)=O)cn1 | -10.4
CCC1CC(=O)NCc2nc3sc(C)cn3c21 (configuration not stated) | 5.27
Cc1csc(N2CCN(C3CCc4ccccc4C3)CC2)n1 (configuration not stated) | 2.01
O=c1cc(N2CCCC2)cnn1CCc1cccc(F)c1 | -12.8
CCN(Cc1ccncc1)C(=O)c1cc(C)c(C)c(S(N)(=O)=O)c1 | -2.33
CC(C)(O)CCc1ccc(C(=O)N2CCN(CC(F)(F)F)CC2)cc1 | 6.16
CNc1nc(C(=O)NCC2CCOc3ccccc3C2)cs1 (configuration not stated) | 2.53
CCN(CC1CCOCC1)C(=O)C1CC(=O)N(Cc2cccnc2)C1 (configuration not stated) | 0.719
CC(Cn1cnc2cn(C)nc2c1=O)Oc1cccnc1 (configuration not stated) | -11.7
CCCc1nc(N(C)CCN2CCCCCC2)c2cnn(C)c2n1 | 3.22
CN1[C@H](CO)C[C@H](CNCc2ccc(Cl)c(F)c2)[C@@H]1c1ccccc1F | -8.39
COc1ccc(OC)c(C2CCN(C(=O)C3CCN(C(C)C)CC3)C2)c1 (configuration not stated) | -7.49
CCNC(=O)C1CCN(c2cc(-c3ccccc3F)nc3ccnn23)C1 (configuration not stated) | 4.31
CSc1nccc(N2CCC(NCCN3CCOCC3)CC2)n1 | -49.5

SMILES | cytotoxicity at 10 µM [%]
O=C1CC[C@@H](C(=O)N2CCc3[nH]nc(COc4cccc(Cl)c4)c3C2)N1 | -52.1
O=C(CO)N1CC[C@@H](N2CCN(c3ccccc3F)CC2)[C@H](O)C1 | -46
CN(CCCc1cnn(C)c1)Cc1cc2n(n1)CCNC2 | 11.1
CCCc1nnc(N[C@H](C)c2ccc(OC)cc2)o1 | -19.9
CC(C)CN1CCC(NCCNc2cccnc2)CC1 | -5.25
CCC(C)N(Cc1cccnc1)Cc1ccc2c(c1)OCCO2 (configuration not stated) | -2.83
COc1ccc(C(=O)N2CCOC3(CNCCOC3)C2)c(OC)n1 (configuration not stated) | -8.2
CCn1cc(CN2CCCC(CO)(CCc3ccccc3)C2)c(C)n1 (configuration not stated) | -4.63
CCn1cc(-c2cc(C(F)F)n3nc(CC(=O)O)nc3n2)cn1 | -9.49
O=C(Cn1c(=O)n(Cc2ccco2)c2ncccc21)NC1CCCCC1 | 4.73
O=C(c1csc(C2CC2)n1)N1CCCCC1Cn1cccn1 (configuration not stated) | 0.745
CCCc1nc(C)c(C(=O)NCCn2nc3ccccn3c2=O)s1 | -10.1
CCOCCN1CCN(Cc2nc(CC(C)C)no2)CC1 | -13
CNC(=O)C1CCN(CC(=O)Nc2cc(C(C)C)no2)CC1 | -8.01
CC(C)(C)c1cc(NC(=O)CN2CCCC2Cn2cccn2)on1 (configuration not stated) | -15.3
Cc1nc(C2CCCN(C(=O)CCCn3cccn3)C2)no1 (configuration not stated) | -3.84
CC(=O)N1CCCN(C(=O)NCc2ccccn2)CC1 | -7.37
COc1c(CNCCNC(=O)c2ccc(C)cc2)c(C)nn1C | -3.39
CC1CN(CC(=O)Nc2cccnc2)CCN1c1nccs1 (configuration not stated) | -3.59
COc1ccccc1N1CCC(CNCc2cccc(C#N)c2)C1 (configuration not stated) | -5.21
CCN(CC)C(=O)CN(C)C1CCc2ccccc21 (configuration not stated) | -5.1
Cc1cnn(CCNCC(O)COc2c(C)ccc(C)c2C)c1 (configuration not stated) | -8.78
c1cnn(CCNCc2nnc(C3CC3)o2)c1 | -10.5

SMILES | cytotoxicity at 10 µM [%]
COc1ccc(C2=CCN(C(=O)CN(C)Cc3ccoc3)CC2)cc1 | -4.87
CCc1n[nH]c(C2CN(C(=O)Cn3ccccc3=O)CCO2)n1 (configuration not stated) | -0.746
CCn1cnnc1C1CCN(C(=O)COc2ccccc2)CC1 | 1.3
CN1CCc2c(C#N)c(NCc3cccnc3)n3cnnc3c2C1 | 11.2
O=C(Nc1nc2c(s1)CNCC2)C1CC1 | -0.0154
Cc1ccc(N2CC[C@H]3CO[C@H](CN(C)Cc4ccco4)[C@H]3C2)nn1 | 8.35
Cc1ccc(N2CCC3(CCCN(C(=O)c4cccnc4)C3)C2)nn1 (configuration not stated) | 2.21
Cn1cc(C(=O)NCc2cn3c(n2)CN(Cc2ccccn2)CC3)cn1 | -13.7
c1cncc(COCc2nnc3n2CCN(Cc2ccco2)C3)c1 | -4.04
CC(C)Nc1ncnc2c1CCN(C(=O)c1ccncc1F)CC2 | 4.76
c1cncc(N2CCOCC3(CN(Cc4cccs4)CCO3)C2)c1 (configuration not stated) | -79.7
Cc1cccc(COC[C@@]23CCC[C@@H]2CN(S(=O)(=O)N(C)C)C3)n1 | -6.87
CO[C@@H]1CCN(S(=O)(=O)c2cccnc2)[C@@H]2CN(CC3CC3)C[C@@H]21 | -65.7
CN(Cc1cn2c(n1)CN(CC1CCOC1)CC2)Cc1ccco1 (configuration not stated) | -82.9
c1ccc(OC2COC3(CCN(CC4CC4)CC3)C2)nc1 (configuration not stated) | -75.2
CN(C)CC(=O)N1CCC2(CC(=O)N(c3cccc(C#N)c3)C2)C1 (configuration not stated) | 3.37
c1cc(CNCc2cccc3c2OCCCO3)cc(Cn2cncn2)c1 | 8.1
O=C(C1CC=CC1)N1C[C@@H]2CN(Cc3ccsc3)CCO[C@@H]2C1 | -87.4
CCOc1c(OC)cc(C=Cc2ncc(C(=O)NC)s2)cc1OC | 1.62
CN(C)C(=O)CN1C[C@H]2CC[C@@H](C1)N(C/C=C/c1ccc(F)cc1)C2 | -7.65
